Data: ChEMBL document CHEMBL5303300, “EUbOPEN Chemogenomics Library - Multiplex” (2023)
Several values for one entry are separate records, joined by “and”; a condition that tells them apart may be missing. Equal values may be shown once.

System: Fibroblast
Test: Multiplex assay against human fibroblast
Format: toxicity, cell-based
Settings: number of replicates 2
In short: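 With compound added, live cells were imaged on a CQ1 microscope at 37°C and 5% CO2; staining with Hoechst33342, BioTracker Green Microtubule Cytoskeleton Dye, MitoTracker Red and Annexin V Alexa Fluor 680 had been done at seeding. The CellPathfinder machine-learning gating scheme split cells into Hoechst high-intensity objects or normal cells, normal cells into healthy, pyknosed or fragmented nuclei, and pyknosed cells into mitotic or apoptotic. The tubulin, mitochondrial-mass and membrane-permeability phenotypes are per cents of healthy-nucleus cells.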

[1] = 12 h, 1 µM, compound concentration 1 uM
[2] = 12 h, 10 µM, compound concentration 10 uM
[3] = 24 h, 1 µM, compound concentration 1 uM
[4] = 24 h, 10 µM, compound concentration 10 uM
[5] = 48 h, 1 µM, compound concentration 1 uM
[6] = 48 h, 10 µM, compound concentration 10 uM

For `CCN(CC)C/C=C/C(=O)Nc1cc2c(Nc3ccc(F)c(Cl)c3)ncnc2cc1OCC1CC1`, the “Population Apoptotic (%)” value [1] was 48% and 35%, the “Population Fragmented Nuclei (%)” value [1] was 14% and 17% and the “Population Healthy Nuclei (%)” value [1] was 62% and 55%. The “Population Hoechst High Intensity Objects (%)” value [1] was 0%, the “Population Membrane Permeable-Phenotype (%)” value [1] was 10% and 15% and the “Population Mitochondria Different-Phenotype (%)” value [1] was 2% and 4%. The “Population Mitotic Cells (%)” value [1] was 51% and 65%, the “Population Normal (%)” value [1] was 100% and the “Population Pyknosed Nuclei (%)” value [1] was 22% and 26%. The “Population Tubulin-Different-Phenotype (%)” value [1] was 61% and 56%, the “Total Cell Count” value [1] was 189 and 225 and the “Population Apoptotic (%)” value [2] was 63% and 58%. The “Population Fragmented Nuclei (%)” value [2] was 19% and 20%, the “Population Healthy Nuclei (%)” value [2] was 47% and 51% and the “Population Hoechst High Intensity Objects (%)” value [2] was 0%. The “Population Membrane Permeable-Phenotype (%)” value [2] was 25% and 20%, the “Population Mitotic Cells (%)” value [2] was 36% and 41% and the “Population Normal (%)” value [2] was 100%. The “Population Pyknosed Nuclei (%)” value [2] was 33% and 27%, the “Population Tubulin-Different-Phenotype (%)” value [2] was 92% and 87% and the “Total Cell Count” value [2] was 209 and 264. For the same compound, the “Population Apoptotic (%)” value [3] was 52% and 62%, the “Population Fragmented Nuclei (%)” value [3] was 17% and 20% and the “Population Healthy Nuclei (%)” value [3] was 60% and 64%. The “Population Hoechst High Intensity Objects (%)” value [3] was 1% and 0%, the “Population Membrane Permeable-Phenotype (%)” value [3] was 2% and 4% and the “Population Mitochondria Different-Phenotype (%)” value [3] was 7% and 12%. The “Population Mitotic Cells (%)” value [3] was 47% and 37%, the “Population Normal (%)” value [3] was 98% and 100% and the “Population Pyknosed Nuclei (%)” value [3] was 22% and 15%. The “Population Tubulin-Different-Phenotype (%)” value [3] was 75% and 62%, the “Total Cell Count” value [3] was 192 and 231 and the “Population Apoptotic (%)” value [4] was 91% and 85%. For the same compound, the “Population Fragmented Nuclei (%)” value [4] was 13% and 8%, the “Population Healthy Nuclei (%)” value [4] was 13% and 19% and the “Population Hoechst High Intensity Objects (%)” value [4] was 0%. For the same compound, the “Population Membrane Permeable-Phenotype (%)” value [4] was 14% and 16%, the “Population Mitochondria Different-Phenotype (%)” value [4] was 71% and 56% and the “Population Mitotic Cells (%)” value [4] was 8% and 14%. The “Population Normal (%)” value [4] was 99%, the “Population Pyknosed Nuclei (%)” value [4] was 72% and 71% and the “Population Tubulin-Different-Phenotype (%)” value [4] was 95% and 89%. The “Total Cell Count” value [4] was 154 and 190, the “Population Apoptotic (%)” value [5] was 73% and 53% and the “Population Fragmented Nuclei (%)” value [5] was 28% and 25%. The “Population Healthy Nuclei (%)” value [5] was 59% and 63%, the “Population Hoechst High Intensity Objects (%)” value [5] was 0% and the “Population Membrane Permeable-Phenotype (%)” value [5] was 3% and 1%. For the same compound, the “Population Mitochondria Different-Phenotype (%)” value [5] was 10% and 8%, the “Population Mitotic Cells (%)” value [5] was 26% and 46% and the “Population Normal (%)” value [5] was 100% and 99%. The “Population Pyknosed Nuclei (%)” value [5] was 12% and 11%, the “Population Tubulin-Different-Phenotype (%)” value [5] was 68% and 45% and the “Total Cell Count” value [5] was 210 and 233. The “Population Apoptotic (%)” value [6] was 92% and 94%, the “Population Fragmented Nuclei (%)” value [6] was 22% and 28% and the “Population Healthy Nuclei (%)” value [6] was 10% and 21%. For the same compound, the “Population Hoechst High Intensity Objects (%)” value [6] was 0%, the “Population Membrane Permeable-Phenotype (%)” value [6] was 41% and 38% and the “Population Mitochondria Different-Phenotype (%)” value [6] was 29% and 19%. The “Population Mitotic Cells (%)” value [6] was 7% and 5%, the “Population Normal (%)” value [6] was 100% and the “Population Pyknosed Nuclei (%)” value [6] was 67% and 49%. The “Population Tubulin-Different-Phenotype (%)” value [6] was 47% and 93% and the “Total Cell Count” value [6] was 168 and 145.
In the case of `CSc1cc2c(cc1C(F)(F)F)N(C(=O)Nc1cccnc1)CC2`, the “Population Apoptotic (%)” value [1] is reported as 50% and 34%, the “Population Fragmented Nuclei (%)” value [1] is reported as 9% and 17% and the “Population Healthy Nuclei (%)” value [1] is reported as 75% and 64%. The “Population Hoechst High Intensity Objects (%)” value [1] was 0%, the “Population Membrane Permeable-Phenotype (%)” value [1] was 6% and 2% and the “Population Mitochondria Different-Phenotype (%)” value [1] was 0% and 2%. For the same compound, the “Population Mitotic Cells (%)” value [1] was 50% and 65%, the “Population Normal (%)” value [1] was 100% and the “Population Pyknosed Nuclei (%)” value [1] was 15% and 17%. The “Population Tubulin-Different-Phenotype (%)” value [1] was 5% and 10%, the “Total Cell Count” value [1] was 144 and 180 and the “Population Apoptotic (%)” value [2] was 22% and 26%. For the same compound, the “Population Fragmented Nuclei (%)” value [2] was 4% and 13%, the “Population Healthy Nuclei (%)” value [2] was 84% and 71% and the “Population Hoechst High Intensity Objects (%)” value [2] was 0%. The “Population Membrane Permeable-Phenotype (%)” value [2] was 2% and 5%, the “Population Mitochondria Different-Phenotype (%)” value [2] was 0% and the “Population Mitotic Cells (%)” value [2] was 77% and 73%. For the same compound, the “Population Normal (%)” value [2] was 100%, the “Population Pyknosed Nuclei (%)” value [2] was 11% and 15% and the “Population Tubulin-Different-Phenotype (%)” value [2] was 8% and 2%. For the same compound, the “Total Cell Count” value [2] was 162 and 152, the “Population Apoptotic (%)” value [3] was 42% and 51% and the “Population Fragmented Nuclei (%)” value [3] was 5% and 14%. The “Population Healthy Nuclei (%)” value [3] was 80% and 65%, the “Population Hoechst High Intensity Objects (%)” value [3] was 0% and the “Population Membrane Permeable-Phenotype (%)” value [3] was 1% and 4%. The “Population Mitochondria Different-Phenotype (%)” value [3] was 0%, the “Population Mitotic Cells (%)” value [3] was 57% and 48% and the “Population Normal (%)” value [3] was 100% and 99%. The “Population Pyknosed Nuclei (%)” value [3] was 13% and 20%, the “Population Tubulin-Different-Phenotype (%)” value [3] was 9% and 11% and the “Total Cell Count” value [3] was 142 and 185. For the same compound, the “Population Apoptotic (%)” value [4] was 20% and 33%, the “Population Fragmented Nuclei (%)” value [4] was 9% and 15% and the “Population Healthy Nuclei (%)” value [4] was 81% and 73%. For the same compound, the “Population Hoechst High Intensity Objects (%)” value [4] was 0%, the “Population Membrane Permeable-Phenotype (%)” value [4] was 4% and 3% and the “Population Mitochondria Different-Phenotype (%)” value [4] was 0%. The “Population Mitotic Cells (%)” value [4] was 80% and 66%, the “Population Normal (%)” value [4] was 100% and the “Population Pyknosed Nuclei (%)” value [4] was 8% and 11%. The “Population Tubulin-Different-Phenotype (%)” value [4] was 9% and 3%, the “Total Cell Count” value [4] was 173 and 156 and the “Population Apoptotic (%)” value [5] was 55% and 70%. For the same compound, the “Population Fragmented Nuclei (%)” value [5] was 14% and 16%, the “Population Healthy Nuclei (%)” value [5] was 73% and 70% and the “Population Hoechst High Intensity Objects (%)” value [5] was 0%. For the same compound, the “Population Membrane Permeable-Phenotype (%)” value [5] was 5% and 8%, the “Population Mitochondria Different-Phenotype (%)” value [5] was 0% and the “Population Mitotic Cells (%)” value [5] was 44% and 29%. For the same compound, the “Population Normal (%)” value [5] was 99% and 100%, the “Population Pyknosed Nuclei (%)” value [5] was 11% and 12% and the “Population Tubulin-Different-Phenotype (%)” value [5] was 4% and 7%. For the same compound, the “Total Cell Count” value [5] was 158 and 187, the “Population Apoptotic (%)” value [6] was 54% and 46% and the “Population Fragmented Nuclei (%)” value [6] was 7% and 14%. For the same compound, the “Population Healthy Nuclei (%)” value [6] was 86% and 76%, the “Population Hoechst High Intensity Objects (%)” value [6] was 0% and the “Population Membrane Permeable-Phenotype (%)” value [6] was 3% and 2%. The “Population Mitochondria Different-Phenotype (%)” value [6] was 0%, the “Population Mitotic Cells (%)” value [6] was 45% and 53% and the “Population Normal (%)” value [6] was 100%. The “Population Pyknosed Nuclei (%)” value [6] was 5% and 9%, the “Population Tubulin-Different-Phenotype (%)” value [6] was 4% and 3% and the “Total Cell Count” value [6] was 188 and 164.
